High-throughput results from PubChem.
Most compounds without a hit are left out; they make up all but 4.9% or so of the library.
STAT1 inh = STAT1 signaling inhibitors, primary screen, cell-based, HTS, luciferase reporter | NIH 3T3 STAT1-luciferase reporter, IFN-gamma, luminescence | inhibition, % at 5.5 µM | AID 920, 2007 | 200,000 compounds, 0.35% hits;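 active = inhibition above a set limit, the mean inhibition across all tested compounds plus 3 SD, cut at about 34% in these data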;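 note: 0% = IFN-gamma with DMSO and 100% = IFN-gamma with 300 µM nifuroxazide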
APP 5'UTR act = activators of APP 5'UTR luciferase reporter, primary screen, SH-SY5Y cells; AID 1276, 2008; 190,000 compounds, 1% hits; activation, % at 2 µM; SH-SY5Y APP 5'UTR luciferase reporter, luminescence; zero percent = DMSO vehicle wells;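 active = activation above a set limit, based on mean plus 3 SD of controls, cut at about 140% in these data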
NF-kB neuron act = activators of NF-kB expression in neurons, primary screen, cell-based, HTS | 190,000 compounds, 1.6% hits | AID 1239, 2008 | fold change at 12.5 µM | human neuronal cells, NF-kB reporter expression; active compounds read high; in the data active = fold change above about 3.3
STAT3 activator = IL-6 driven STAT3 reporter potentiators, primary screen, U3A cells, luciferase, luminescence, MLSCN library. activation (% of control), % at 5.6 µM. IL-6 STAT3-luciferase reporter; 100% = signal with IL-6 EC80 alone. 190,000 compounds, 0.91% hits;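 active = activation above the screen-wide mean of compound activation plus 3 SD, cut at about 130% in these data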;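 note: 0% = background luminescence of wells with medium and substrate only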
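Detection: reporter luminescence signal / Assay system: STAT1-lacking human U3A cells, STAT3 luciferase reporter / Incubation: compound pre-incubation 1 h before IL-6, then 6 h stimulation at 37 °C / Control set: IL-6-only high control / Read-out: % activation relative to IL-6 control / Probe or stimulus: Interleukin-6, 33 ng/mL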
STAT3 inh-1 = IL-6 driven STAT3 reporter inhibitors, primary screen, U3A cells, luciferase, luminescence, MLSCN library. 190,000 compounds, 0.89% hits. inhibition, % at 5.5 µM. AID 862, 2007. IL-6 STAT3-luciferase reporter; host cell line lacks STAT1;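 active = inhibition above the mean inhibition across all screened compounds plus 3 SD, cut at about 44% in these data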;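 note: 0% = DMSO only wells and 100% = 100 µM nifuroxazide control wells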
STAT1 activator = STAT1 signaling activators, primary screen, cell-based, HTS, luciferase reporter; NIH 3T3 STAT1-luciferase reporter, IFN-gamma, luminescence; 100% = IFN-gamma alone, no compound; activation (% of control), % at 5.5 µM; 200,000 compounds, 2.6% hits; AID 932, 2007;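 active = activation above the screen-wide mean activation plus 3 SD, cut at about 130% in these data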;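 note: raw ratio to IFN-gamma control signal so 100% means no change and 0% no light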
STAT3 inh-2 = STAT3 reporter inhibitors, retest of hits, confirmation, U3A cells, luciferase, luminescence | shares compounds with STAT3 inh-1 | IL-6 STAT3 luciferase reporter; cell line lacks STAT1 | inhibition, % at 5.7 µM | 1,200 compounds, 45% hits | AID 1265, 2008;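 active = inhibition above the hit cutoff computed for the primary STAT3 screen, cut at about 44% in these data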;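 note: 0% = IL-6 plus DMSO and 100% = IL-6 plus nifuroxazide control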
NFkB inh STAT3ct = NF-kB reporter inhibitors in human cells, confirmation, counter-screen for STAT3 inhibitor project, cell-based, HEK293T, luciferase, TNF-alpha stimulus; shares compounds with STAT3 inh-1; TNF-alpha induced; 1,200 compounds, 36% hits; inhibition, % at 5.7 µM;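 active = inhibition above the mean of solvent-only control wells plus 3 SD, cutoff set per campaign, cut at about 13% in these data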;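 note: 0% = TNF-alpha with DMSO and 100% = TNF-alpha with MG high control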
STAT1 inh 2 = STAT1 reporter inhibitors, IFN-gamma induced, confirmation, counter-screen for STAT3 inhibitor project, cell-based, NIH 3T3, luciferase luminescence; shares compounds with STAT3 inh-1; NIH 3T3 STAT1-luciferase reporter; inhibition, % at 5.7 µM; 1,200 compounds, 27% hits;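 active = inhibition above the mean plus 3 SD of solvent-only control wells, limit set per screening run, cut at about 16% in these data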;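 note: 0% = DMSO with IFN-gamma and 100% = nifuroxazide control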
Active calls of the source: *; x = no result shown.

SMILES | STAT1 inh | APP 5'UTR act | NF-kB neuron act | STAT3 activator | STAT3 inh-1 | STAT1 activator | STAT3 inh-2 | NFkB inh STAT3ct | STAT1 inh 2
Cc1ccccc1N1C(S)=C(C#N)C(=O)NC12CCCCC2 | -0.4 | 11.6 | 1.24 | 93.4 | 5.5 | 100.3 | x | x | x
Cc1cccc(-c2cc3c(N=O)c4ccccc4c-3n[nH]2)c1 | -6.1 | 142.4* | 3.75* | 61.6 | 50.4* | 105.6 | -5.7 | -19.0 | -26.3
NC(=O)c1ccsc1NC(=O)c1ccc(N2CCCC2=O)cc1 | 9.8 | 175.0* | 1.16 | 50.7 | 61.8* | 90.2 | 12.9 | -24.5 | -100.2
N=c1c2c(n(Cc3ccc(Cl)c(Cl)c3)c3c1CCC3)CCCC2 | 27.5 | -12.1 | 0.9 | 53.0 | 61.2* | 74.9 | 23.8 | 8.7 | 25.4*
CC(C)(C)C(=O)/C=c1\s/c(=C\c2ccc(-c3ccc([N+](=O)[O-])cc3)o2)c(=O)n1CC(=O)NC(N)=O | -10.7 | 19.1 | 0.6 | 118.2 | -17.6 | 108.0 | x | x | x
COc1ccccc1N1CCN(c2ccc(-c3ccccc3)nn2)CC1 | -14.6 | -89.6 | 6.59* | 46.8 | 67.1* | 111.7 | 40.9 | 18.1* | -65.0
Nc1nc(-c2cccnc2)nn1C(=O)c1ccc(F)cc1 | -3.9 | 8.8 | 1.58 | 93.1 | 13.2 | 101.5 | x | x | x
O=C(Nc1ncccn1)c1ccc(C(F)(F)F)cc1 | -17.3 | 30.6 | 1.41 | 102.3 | 1.2 | 115.7 | x | x | x
Cc1c(C(=O)OCCOc2ccccc2)[nH]c2c1C(=O)CCC2 | -18.5 | 86.9 | 3.53* | 52.3 | 59.2* | 117.0 | 28.5 | -18.1 | -107.2
c1ccc(OCCn2cnc3ccccc32)cc1 | -6.6 | 11.1 | 1.27 | 92.5 | 11.8 | 106.1 | x | x | x
OCCN1CCN(CCCc2c3c(cc4c2CCC4)CCC3)CC1 | 1.6 | -5.1 | 1.1 | 99.7 | -2.1 | 100.7 | x | x | x
c1ccc(OCc2nc3c4c(ncn3n2)-c2ccccc2CC42CCCC2)cc1 | 7.5 | -17.2 | 0.85 | 95.1 | 9.1 | 93.2 | x | x | x
COc1ccc(OC)c2sc(NC(=O)c3ccc(Br)s3)nc12 | -0.3 | 20.2 | 1.18 | 97.9 | 2.7 | 101.1 | x | x | x
CCCOc1ccc(-c2nnc(-c3cccs3)o2)cc1 | -18.0 | 46.4 | 5.17* | 46.4 | 66.1* | 116.6 | 35.7 | -4.4 | -68.4
NC(=O)CCn1c2ccccc2c2ccccc21 | 0.5 | 6.6 | 1.83 | 107.2 | -0.7 | 98.7 | x | x | x
Cc1ccc2c(COC(=O)C3=COCCO3)cc(=O)oc2c1 | -35.8 | 49.5 | 3.04 | 67.8 | 43.5* | 132.5* | -2.8 | -33.9 | -81.4
CCN1/C(=C/c2ccc3cc(C)ccc3[n+]2CC)Sc2ccccc21 | 25.9 | -80.6 | 0.17 | 24.1 | 90.6* | 77.0 | 87.6* | 37.1* | 21.0*
c1ccc2oc(-c3ccc(Nc4nc(N5CCCC5)nc(N5CCOCC5)n4)cc3)nc2c1 | -10.6 | -1.8 | 0.97 | 104.4 | -0.6 | 108.1 | x | x | x
CCCOc1ccc(CSc2nc3ccccc3[nH]2)cc1 | 8.6 | 124.8 | 3.45* | 50.0 | 59.1* | 92.1 | 47.9* | -1.3 | -16.2
Nc1c(C(=O)NC2CCCCC2)nsc1C(=O)OCC(=O)NC1CCCCC1 | 4.8 | -9.3 | 0.92 | 57.5 | 51.1* | 95.6 | 54.3* | 12.0 | 0.1
COCCNc1ccc([N+](=O)[O-])cc1C(=O)Nc1cccc(C)n1 | -7.6 | -5.8 | 0.99 | 98.5 | 6.6 | 104.2 | x | x | x
Cc1ccccc1OCCCCn1cnc2ccccc21 | 9.2 | 22.0 | 1.06 | 49.9 | 60.6* | 92.5 | 52.0* | 11.7 | 13.8
CCOC(=O)N1CCC(Nc2ncnc3c2cnn3-c2ccc(C)cc2C)CC1 | 15.9 | -17.7 | 0.73 | 50.7 | 64.1* | 85.7 | 48.9* | 14.1* | 14.4
CN(C)/C=C/C(=O)c1cnc(-c2ccc(Cl)cc2)s1 | -36.2 | 114.8 | 3.87* | 67.8 | 43.4* | 133.4* | 12.7 | -32.5 | -65.7
O=C1c2cccc3cccc(c23)C(=O)N1CC1CCN(S(=O)(=O)c2ccc(F)cc2)CC1 | 3.3 | 7.8 | 0.97 | 102.9 | -6.1 | 97.0 | x | x | x
SMILES | STAT1 inh | APP 5'UTR act | NF-kB neuron act | STAT3 activator | STAT3 inh-1 | STAT1 activator | STAT3 inh-2 | NFkB inh STAT3ct | STAT1 inh 2
Cc1ccc(Cl)cc1N1CCN(C(=O)CSc2nnc3n2C(C)(C)Cc2ccccc2-3)CC1 | 21.4 | -6.8 | 0.39 | 35.6 | 81.2* | 80.2 | 72.3* | 15.4* | 16.9*
COc1ccc(-c2nn(C)c(=O)c3ccccc23)cc1NC(=O)COc1ccc(C)cc1 | 15.7 | 10.4 | 0.98 | 45.7 | 65.0* | 85.7 | 49.2* | 10.4 | 12.7
COc1ccc(CNC(=O)c2noc3c2CCCCC3)cc1 | -4.8 | -1.3 | 1.63 | 99.4 | 7.2 | 105.8 | x | x | x
O=C1CC(c2ccccc2)=Nc2ccccc2N1 | 4.3 | 0.1 | 1.56 | 94.3 | 8.5 | 96.0 | x | x | x
O=S(=O)(c1ccc(N2CCCC2)cc1)C(F)(F)F | 7.1 | 3.0 | 1.29 | 65.9 | 43.6* | 95.5 | 10.3 | -7.7 | -8.7
CCOc1cc(S(=O)(=O)NCc2ccncc2)ccc1Cl | 33.9 | -1.6 | 0.91 | 28.4 | 84.5* | 68.9 | 85.4* | 34.3* | 26.9*
O=C(NCc1cccnc1)c1csc2c1CCCC2 | 8.2 | -9.6 | 1.07 | 108.2 | -9.7 | 92.7 | x | x | x
CCOC(=O)c1sc(NC(=O)c2cc3ccccc3o2)nc1C | -48.0 | 116.4 | 2.57 | 63.8 | 46.7* | 141.7* | 1.6 | -38.4 | -64.8
Cc1nn(-c2ccccc2Cl)c(Cl)c1/C=N/Nc1cccc(C(=O)O)c1 | 21.2 | 2.7 | 9.75* | 57.4 | 50.8* | 80.8 | -7.1 | 60.9* | 45.6*
O=C(CSCc1ccccc1Cl)Nc1c[nH]c(=O)[nH]c1=O | -6.9 | 3.0 | 1.05 | 101.3 | 0.8 | 106.2 | x | x | x
CCNC(=O)NC(=O)C(C)OC(=O)C1CCN(S(=O)(=O)c2ccc(C)c(C)c2)CC1 (stereo not drawn) | -9.5 | -24.2 | 0.96 | 106.0 | -9.7 | 108.4 | x | x | x
CCc1cc2c(=O)[nH]c(N3CCCC3)nc2s1 | -9.7 | 14.7 | 1.41 | 108.6 | -13.4 | 111.5 | x | x | x
CCC/C(=N\NC(=O)c1csc(C)c1C)c1cccs1 | -20.0 | 45.0 | 1.77 | 107.8 | -2.9 | 118.4 | x | x | x
CC(C)NC(=O)c1noc2cc([N+](=O)[O-])ccc12 | -8.6 | -0.7 | 1.48 | 102.4 | 2.8 | 107.7 | x | x | x
Clc1ccc(-c2nnc(COc3ncnc4sccc34)o2)cc1 | -2.0 | 8.0 | 1.32 | 92.8 | 6.7 | 101.8 | x | x | x
